In brackets after ≈: the same amount, converted by molar mass.
How the values were obtained:
Staphylococcus aureus = assay: Antimicrobial activity against Staphylococcus aureus ATCC 6538P by agar dilution method; format: functional; conditions: Staphylococcus aureus, ATCC 6538P; read-out: MIC
Method in brief: (§1)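 Read-out is the minimal inhibitory concentration, found by agar dilution against the named strain.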

Bacillus spizizenii = assay: Antimicrobial activity against Bacillus subtilis ATCC 6633 by agar dilution method; format: functional; conditions: Bacillus spizizenii, ATCC 6633; read-out: MIC; method in brief: as §1
Klebsiella pneumoniae = assay: Antimicrobial activity against Klebsiella pneumoniae ATCC 10031 by agar dilution method; format: functional; conditions: Klebsiella pneumoniae, ATCC 10031; read-out: MIC; method in brief: as §1
[1] = target: Bacterial 70S ribosome (Bacteria) (UniProt P0A7V0+P60723+P0AG67+P0A7R5+P0A7R9+P0A7S3+P0A7S9+P0AG59+P0ADZ4+P0A7T3+P0AG63+P0A7T7+P0A7U3+P0A7U7+P68679+P0A7V3+P0A7V8+P0A7W1+P02358+P02359+P0A7W7+P0A7X3+P0A7J3+P0A7J7+P0AA10+P0ADY3+P02413+P0ADY7+P0AG44+P0C018+P0A7K6+P0A7L0+P0A7L3+P0AG48+P61175+P0ADZ0+P60624+P68919+P0A7L8+P0A7M2+P0A7M6+P60422+P0AG51+P0A7N1+P0A7M9+P0A7N4+P0A7N9+P0A7P5+P0A7Q1+Q2EEQ2+P0A7Q6+P60438+P62399+P0AG55+P0A7K2); assay: (§2) Displacement of [14C]erythromycin from Escherichia coli ribosomes after 30 mins by scintillation spectrometer analysis
Method in brief: (§3)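 NH4Cl-washed E. coli ribosomes with [14C]erythromycin A and varied competitor concentrations in 0.01 M Tris-HCl pH 7.2, 0.1 M KCl, 0.004 M MgCl2, 0.01 M NH4Cl. Incubated 30 min at 24 °C, stopped by dilution in cold Tris/KCl/MgCl2 buffer, membrane-filtered, washed three times, dried, scintillation counted. Reports the concentration giving 50% inhibition of binding.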

Bacterial 70S ribosome = assay: as §2; method in brief: as §3

Compound | MIC (Staphylococcus aureus) | MIC (Bacillus spizizenii) | MIC (Klebsiella pneumoniae) | pK50 [1] | IC50 (Bacterial 70S ribosome)
CO[C@@H]1[C@@H](O[C@@H]2O[C@H](C)[C@@H](O[C@H]3C[C@@](C)(O)[C@@H](OC(=O)CC(C)C)[C@H](C)O3)[C@H](N(C)C)[C@H]2O)[C@@H](CC=O)C[C@@H](C)[C@@H](O)/C=C/C=C/C[C@@H](C)OC(=O)C[C@H]1OC(C)=O [JOSAMYCIN] | 1.6 mg/L (≈ 1.93 µM) | 0.4 mg/L (≈ 0.483 µM) | 25 mg/L (≈ 30.2 µM) | 5.9 | 1.2 µM
CCCC(=O)O[C@H]1[C@H](C)O[C@@H](O[C@H]2[C@H](N(C)C)[C@@H](OC(=O)CCCC(=O)O)[C@H](O[C@H]3[C@@H](CC=O)C[C@@H](C)[C@@H](O)/C=C/C=C/C[C@@H](C)OC(=O)C[C@@H](O)[C@@H]3OC)O[C@@H]2C)C[C@@]1(C)O | 0.8 mg/L (≈ 0.903 µM) | 0.8 mg/L (≈ 0.903 µM) | 25 mg/L (≈ 28.2 µM) | 5 | 9.3 µM
CCCC(=O)O[C@H]1[C@H](C)O[C@@H](O[C@H]2[C@H](N(C)C)[C@@H](OC(=O)CC)[C@H](O[C@H]3[C@@H](CC=O)C[C@@H](C)[C@@H](O)/C=C/C=C/C[C@@H](C)OC(=O)C[C@@H](OC(C)=O)[C@@H]3OC)O[C@@H]2C)C[C@@]1(C)O | 1.6 mg/L (≈ 1.84 µM) | 0.8 mg/L (≈ 0.919 µM) | 25 mg/L (≈ 28.7 µM) | 4.8 | 17.8 µM
CCCC(=O)O[C@H]1[C@H](C)O[C@@H](O[C@H]2[C@H](N(C)C)[C@@H](OC(C)=O)[C@H](O[C@H]3[C@@H](CC=O)C[C@@H](C)[C@@H](O)/C=C/C=C/C[C@@H](C)OC(=O)C[C@@H](O)[C@@H]3OC)O[C@@H]2C)C[C@@]1(C)O | 1.6 mg/L (≈ 1.97 µM) | 0.8 mg/L (≈ 0.983 µM) | 12.5 mg/L (≈ 15.4 µM) | 4.8 | 14.8 µM
CCCC(=O)O[C@H]1[C@H](C)O[C@@H](O[C@H]2[C@H](N(C)C)[C@@H](OC(C)=O)[C@H](O[C@H]3[C@@H](CC=O)C[C@@H](C)[C@@H](OC(C)=O)/C=C/C=C/C[C@@H](C)OC(=O)C[C@@H](OC(C)=O)[C@@H]3OC)O[C@@H]2C)C[C@@]1(C)O | 1.6 mg/L (≈ 1.78 µM) | 1.6 mg/L (≈ 1.78 µM) | 100 mg/L (≈ 111 µM) | 4.5 | 33.1 µM
CO[C@@H]1[C@@H](O[C@@H]2O[C@H](C)[C@@H](O[C@H]3C[C@@](C)(O)[C@@H](OC(=O)CC(C)C)[C@H](C)O3)[C@H](N(C)C)[C@H]2O)[C@@H](CC=O)C[C@@H](C)[C@@H](OC(C)=O)/C=C/C=C/C[C@@H](C)OC(=O)C[C@H]1OC(C)=O | 1.6 mg/L (≈ 1.84 µM) | 1.6 mg/L (≈ 1.84 µM) | 50 mg/L (≈ 57.5 µM) | 5.9 | 1.3 µM
CO[C@@H]1[C@@H](O[C@@H]2O[C@H](C)[C@@H](O[C@H]3C[C@@](C)(O)[C@@H](O)[C@H](C)O3)[C@H](N(C)C)[C@H]2O)[C@@H](CC=O)C[C@@H](C)[C@@H](OC(C)=O)/C=C/C=C/C[C@@H](C)OC(=O)C[C@H]1OC(C)=O | 3.1 mg/L (≈ 3.94 µM) | 1.6 mg/L (≈ 2.04 µM) | 50 mg/L (≈ 63.6 µM) | 5.2 | 6.3 µM
CCC(=O)O[C@H]1/C=C/C=C/C[C@@H](C)OC(=O)C[C@@H](OC(C)=O)[C@H](OC)[C@@H](O[C@@H]2O[C@H](C)[C@@H](O[C@H]3C[C@@](C)(O)[C@@H](OC(=O)CC(C)C)[C@H](C)O3)[C@H](N(C)C)[C@H]2O)[C@@H](CC=O)C[C@H]1C | 3.1 mg/L (≈ 3.51 µM) | 0.4 mg/L (≈ 0.452 µM) | 100 mg/L (≈ 113 µM) | 5.7 | 1.9 µM
CCCC(=O)O[C@H]1[C@H](C)O[C@@H](O[C@H]2[C@H](N(C)C)[C@@H](OC(=O)CCC(=O)O)[C@H](O[C@H]3[C@@H](CC=O)C[C@@H](C)[C@@H](OC(=O)CCC(=O)O)/C=C/C=C/C[C@@H](C)OC(=O)C[C@@H](O)[C@@H]3OC)O[C@@H]2C)C[C@@]1(C)O | 6.3 mg/L (≈ 6.48 µM) | 3.1 mg/L (≈ 3.19 µM) | 50 mg/L (≈ 51.4 µM) | 5.6 | 2.8 µM
CO[C@@H]1[C@@H](O[C@@H]2O[C@H](C)[C@@H](O[C@H]3C[C@@](C)(O)[C@@H](OC(=O)CC(C)C)[C@H](C)O3)[C@H](N(C)C)[C@H]2OC(C)=O)[C@@H](CC=O)C[C@@H](C)[C@@H](OC(C)=O)/C=C/C=C/C[C@@H](C)OC(=O)C[C@H]1OC(C)=O | 1.6 mg/L (≈ 1.75 µM) | 1.6 mg/L (≈ 1.75 µM) | 100 mg/L (≈ 110 µM) | 4.7 | 21.4 µM
CCCC(=O)O[C@H]1[C@H](C)O[C@@H](O[C@H]2[C@H](N(C)C)[C@@H](OC(C)=O)[C@H](O[C@H]3[C@@H](CC=O)C[C@@H](C)[C@@H](OC(C)=O)/C=C/C=C/C[C@@H](C)OC(=O)C[C@@H](O)[C@@H]3OC)O[C@@H]2C)C[C@@]1(C)O | 1.6 mg/L (≈ 1.87 µM) | 0.8 mg/L (≈ 0.935 µM) | 100 mg/L (≈ 117 µM) | 4.6 | 23.4 µM
CCCC(=O)O[C@H]1[C@H](C)O[C@@H](O[C@H]2[C@H](N(C)C)[C@@H](O)[C@H](O[C@H]3[C@@H](CC=O)C[C@@H](C)[C@@H](O)/C=C/C=C/C[C@@H](C)OC(=O)C[C@@H](O)[C@@H]3OC)O[C@@H]2C)C[C@@]1(C)O | 0.4 mg/L (≈ 0.518 µM) | 0.8 mg/L (≈ 1.04 µM) | 12.5 mg/L (≈ 16.2 µM) | 6 | 1.1 µM
CO[C@H]1C(O)CC(=O)O[C@H](C)C/C=C/C=C/[C@H](OC(C)=O)[C@H](C)C[C@H](CC=O)[C@@H]1O[C@@H]1O[C@H](C)[C@@H](O[C@H]2C[C@@](C)(O)[C@@H](O)[C@H](C)O2)[C@H](N(C)C)[C@H]1O (single isomer, unassigned) | 6.3 mg/L (≈ 8.47 µM) | 3.1 mg/L (≈ 4.17 µM) | 100 mg/L (≈ 134 µM) | 5.6 | 2.8 µM
CCCC(=O)O[C@H]1[C@H](C)O[C@@H](O[C@H]2[C@H](N(C)C)[C@@H](OC(=O)CCC(=O)O)[C@H](O[C@H]3[C@@H](CC=O)C[C@@H](C)[C@@H](O)/C=C/C=C/C[C@@H](C)OC(=O)C[C@@H](O)[C@@H]3OC)O[C@@H]2C)C[C@@]1(C)O | 1.6 mg/L (≈ 1.83 µM) | 0.8 mg/L (≈ 0.917 µM) | 100 mg/L (≈ 115 µM) | 5.7 | 1.9 µM
CO[C@@H]1[C@@H](O[C@@H]2O[C@H](C)[C@@H](O[C@H]3C[C@@](C)(O)[C@@H](OC(C)=O)[C@H](C)O3)[C@H](N(C)C)[C@H]2O)[C@@H](CC=O)C[C@@H](C)[C@@H](O)/C=C/C=C/C[C@@H](C)OC(=O)C[C@H]1OC(C)=O | 3.1 mg/L (≈ 3.94 µM) | 6.3 mg/L (≈ 8.02 µM) | 100 mg/L (≈ 127 µM) | 5.2 | 6.7 µM
CO[C@@H]1[C@@H](O[C@@H]2O[C@H](C)[C@@H](O[C@H]3C[C@@](C)(O)[C@@H](OC(=O)CC(C)C)[C@H](C)O3)[C@H](N(C)C)[C@H]2O)[C@@H](CC=O)C[C@@H](C)[C@@H](OC(=O)CCl)/C=C/C=C/C[C@@H](C)OC(=O)C[C@H]1OC(C)=O | 0.8 mg/L (≈ 0.884 µM) | 0.4 mg/L (≈ 0.442 µM) | 50 mg/L (≈ 55.3 µM) | 5.8 | 1.7 µM
CO[C@@H]1[C@@H](O[C@@H]2O[C@H](C)[C@@H](O[C@H]3C[C@@](C)(O)[C@@H](OC(=O)CC(C)C)[C@H](C)O3)[C@H](N(C)C)[C@H]2O)[C@@H](CC=O)C[C@@H](C)[C@@H](OC(=O)CCC(=O)O)/C=C/C=C/C[C@@H](C)OC(=O)C[C@H]1OC(C)=O | 3.1 mg/L (≈ 3.34 µM) | 3.1 mg/L (≈ 3.34 µM) | 100 mg/L (≈ 108 µM) | 5.5 | 3.4 µM
CCCC(=O)O[C@H]1[C@H](C)O[C@@H](O[C@H]2[C@H](N(C)C)[C@@H](OC(=O)CCC(=O)O)[C@H](O[C@H]3[C@@H](CC=O)C[C@@H](C)[C@@H](OC(C)=O)/C=C/C=C/C[C@@H](C)OC(=O)C[C@@H](O)[C@@H]3OC)O[C@@H]2C)C[C@@]1(C)O | 1.6 mg/L (≈ 1.75 µM) | 1.6 mg/L (≈ 1.75 µM) | 25 mg/L (≈ 27.4 µM) | 5.5 | 3.3 µM
CO[C@@H]1[C@@H](O[C@@H]2O[C@H](C)[C@@H](O[C@H]3C[C@@](C)(O)[C@@H](OC(=O)CC(C)C)[C@H](C)O3)[C@H](N(C)C)[C@H]2OC(C)=O)[C@@H](CC=O)C[C@@H](C)[C@@H](O)/C=C/C=C/C[C@@H](C)OC(=O)C[C@H]1OC(C)=O | 1.6 mg/L (≈ 1.84 µM) | 0.8 mg/L (≈ 0.919 µM) | 25 mg/L (≈ 28.7 µM) | 4.5 | 33.9 µM
